Test results reported in ChEMBL document CHEMBL3864121, “Development of ebsulfur analogues as potent antibacterials against methicillin-resistant Staphylococcus aureus” (Bioorg Med Chem, 2016).
Converted amounts (≈) assume the structure as drawn.

How the values were obtained:
Assay type in all cases: functional
Staphylococcus aureus [1] = assay: Antibacterial activity against methicillin-resistant Staphylococcus aureus BRS3 measured after overnight incubation by broth double-dilution method
How it was run: (§1)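 MIC by broth double-dilution in liquid Mueller-Hinton medium. Values are reported in µg/mL.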

Enterococcus faecium = assay: Antibacterial activity against Enterococcus faecium BM4105-RF measured after overnight incubation by broth double-dilution method; how it was run: as §1
Staphylococcus aureus [2] = assay: Antibacterial activity against methicillin-resistant Staphylococcus aureus C1 measured after overnight incubation by broth double-dilution method; how it was run: as §1
Staphylococcus aureus [3] = assay: Antibacterial activity against methicillin-resistant Staphylococcus aureus G12 measured after overnight incubation by broth double-dilution method; how it was run: as §1
Staphylococcus aureus [4] = assay: Antibacterial activity against methicillin-resistant Staphylococcus aureus G14 measured after overnight incubation by broth double-dilution method; how it was run: as §1
Staphylococcus aureus [5] = assay: Antibacterial activity against methicillin-resistant Staphylococcus aureus C7 measured after overnight incubation by broth double-dilution method; how it was run: as §1
Staphylococcus aureus [6] = assay: Antibacterial activity against methicillin-resistant Staphylococcus aureus USA600 measured after overnight incubation by broth double-dilution method; how it was run: as §1
Staphylococcus aureus [7] = assay: Antibacterial activity against methicillin-resistant Staphylococcus aureus 1 measured after overnight incubation by broth double-dilution method; how it was run: as §1
Enterococcus faecalis [8] = assay: Antibacterial activity against Enterococcus faecalis ATCC 49533 measured after overnight incubation by broth double-dilution method
How it was run: (§2)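 MIC by broth double-dilution in Mueller-Hinton medium. Re-testing at the time-kill inoculum used 1×10^6 CFU/mL.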

Staphylococcus aureus [9] = assay: Antibacterial activity against methicillin-resistant Staphylococcus aureus NRS77 measured after overnight incubation by broth double-dilution method; how it was run: as §1
Staphylococcus aureus [10] = assay: Antibacterial activity against methicillin-resistant Staphylococcus aureus S22 measured after overnight incubation by broth double-dilution method; how it was run: as §1
Staphylococcus aureus [11] = assay: Antibacterial activity against methicillin-resistant Staphylococcus aureus USA100 measured after overnight incubation by broth double-dilution method; how it was run: as §1
Staphylococcus aureus [12] = assay: Antibacterial activity against methicillin-resistant Staphylococcus aureus 2 measured after overnight incubation by broth double-dilution method; how it was run: as §1
Staphylococcus aureus [13] = assay: Antibacterial activity against methicillin-resistant Staphylococcus aureus G6 measured after overnight incubation by broth double-dilution method; how it was run: as §1
Staphylococcus aureus [14] = assay: Antibacterial activity against methicillin-resistant Staphylococcus aureus S17 measured after overnight incubation by broth double-dilution method; how it was run: as §1
[15] = system: Staphylococcus epidermidis; assay: Antibacterial activity against Staphylococcus epidermidis ATCC 35984 measured after overnight incubation by broth double-dilution method; conditions: RP62A; how it was run: as §2
Staphylococcus aureus [16] = assay: Antibacterial activity against methicillin-resistant Staphylococcus aureus USA300 measured after overnight incubation by broth double-dilution method; how it was run: as §1
Staphylococcus aureus [17] = assay: Antibacterial activity against methicillin-resistant Staphylococcus aureus C14 measured after overnight incubation by broth double-dilution method; how it was run: as §1
Staphylococcus aureus [18] = assay: Antibacterial activity against methicillin-resistant Staphylococcus aureus S24 measured after overnight incubation by broth double-dilution method; how it was run: as §1
[19] = system: Mycolicibacterium smegmatis; assay: Antibacterial activity against Mycobacterium smegmatis MC2-155 measured after overnight incubation by broth double-dilution method; conditions: str. MC2 155; how it was run: as §1
Staphylococcus aureus [20] = assay: Antibacterial activity against methicillin-resistant Staphylococcus aureus G1 measured after overnight incubation by broth double-dilution method; how it was run: as §1
Listeria monocytogenes = assay: Antibacterial activity against Listeria monocytogenes ATCC 19115 measured after overnight incubation by broth double-dilution method; how it was run: as §2
Staphylococcus aureus [21] = assay: Antibacterial activity against methicillin-resistant Staphylococcus aureus NRS4 measured after overnight incubation by broth double-dilution method; how it was run: as §1
Enterococcus faecalis [22] = assay: Antibacterial activity against Enterococcus faecalis ATCC 29212 measured after overnight incubation by broth double-dilution method; how it was run: as §2
Staphylococcus aureus [23] = assay: Antibacterial activity against methicillin-resistant Staphylococcus aureus NRS51 measured after overnight incubation by broth double-dilution method; how it was run: as §1
Staphylococcus aureus [24] = assay: Antibacterial activity against methicillin-sensitive Staphylococcus aureus ATCC 25923 measured after overnight incubation by broth double-dilution method; how it was run: as §1
Staphylococcus aureus [25] = assay: Antibacterial activity against methicillin-resistant Staphylococcus aureus S14 measured after overnight incubation by broth double-dilution method; how it was run: as §1
Staphylococcus aureus [26] = assay: Antibacterial activity against methicillin-resistant Staphylococcus aureus C2 measured after overnight incubation by broth double-dilution method; how it was run: as §1
Staphylococcus aureus [27] = assay: Antibacterial activity against methicillin-sensitive Staphylococcus aureus ATCC 6538 measured after overnight incubation by broth double-dilution method; how it was run: as §1
Staphylococcus aureus [28] = assay: Antibacterial activity against methicillin-resistant Staphylococcus aureus C16 measured after overnight incubation by broth double-dilution method; how it was run: as §1
Staphylococcus aureus [29] = assay: Antibacterial activity against methicillin-sensitive Staphylococcus aureus ATCC 29213 measured after overnight incubation by broth double-dilution method; how it was run: as §1
Staphylococcus aureus [30] = assay: Antibacterial activity against methicillin-resistant Staphylococcus aureus ATCC 33591 measured after overnight incubation by broth double-dilution method; how it was run: as §1
Staphylococcus aureus [31] = assay: Antibacterial activity against methicillin-resistant Staphylococcus aureus C19 measured after overnight incubation by broth double-dilution method; how it was run: as §1
Staphylococcus aureus [32] = assay: Antibacterial activity against methicillin-resistant Staphylococcus aureus USA200 measured after overnight incubation by broth double-dilution method; how it was run: as §1
Enterococcus = assay: Antibacterial activity against Vancomycin-resistant Enterococcus measured after overnight incubation by broth double-dilution method; how it was run: as §1

Compound	MIC (Staphylococcus aureus [1]) [µg/mL]	MIC (Enterococcus faecium) [µg/mL]	MIC (Staphylococcus aureus [2]) [µg/mL]	MIC (Staphylococcus aureus [3]) [µg/mL]	MIC (Staphylococcus aureus [4]) [µg/mL]	MIC (Staphylococcus aureus [5]) [µg/mL]	MIC (Staphylococcus aureus [6]) [µg/mL]	MIC (Staphylococcus aureus [7]) [µg/mL]	MIC (Enterococcus faecalis [8]) [µg/mL]	MIC (Staphylococcus aureus [9]) [µg/mL]	MIC (Staphylococcus aureus [10]) [µg/mL]	MIC (Staphylococcus aureus [11]) [µg/mL]	MIC (Staphylococcus aureus [12]) [µg/mL]	MIC (Staphylococcus aureus [13]) [µg/mL]	MIC (Staphylococcus aureus [14]) [µg/mL]	MIC [15] [µg/mL]	MIC (Staphylococcus aureus [16]) [µg/mL]	MIC (Staphylococcus aureus [17]) [µg/mL]	MIC (Staphylococcus aureus [18]) [µg/mL]	MIC [19] [µg/mL]	other results
CCCCCCCCCCCCn1sc2ccccc2c1=O	15.6 (≈ 48.8 µM)	3.9 (≈ 12.2 µM)	3.9 (≈ 12.2 µM)	1 (≈ 3.13 µM)	2 (≈ 6.26 µM)	2 (≈ 6.26 µM)	7.8 (≈ 24.4 µM)	0.25 (≈ 0.782 µM)	> 125	2 (≈ 6.26 µM)	3.9 (≈ 12.2 µM)	3.9 (≈ 12.2 µM)	1 (≈ 3.13 µM)	1 (≈ 3.13 µM)	1 (≈ 3.13 µM)	0.25 (≈ 0.782 µM)	7.8 (≈ 24.4 µM)	15.6 (≈ 48.8 µM)	1 (≈ 3.13 µM)	7.8 (≈ 24.4 µM)	MIC (Staphylococcus aureus [20]): 0.5 µg/mL (≈ 1.56 µM); MIC (Listeria monocytogenes): 15.6 µg/mL (≈ 48.8 µM); MIC (Staphylococcus aureus [21]): 3.9 µg/mL (≈ 12.2 µM); MIC (Enterococcus faecalis [22]): > 125 µg/mL; MIC (Staphylococcus aureus [23]): 3.9 µg/mL (≈ 12.2 µM); MIC (Staphylococcus aureus [24]): 3.9 µg/mL (≈ 12.2 µM); MIC (Staphylococcus aureus [25]): 1 µg/mL (≈ 3.13 µM); MIC (Staphylococcus aureus [26]): 1 µg/mL (≈ 3.13 µM); MIC (Staphylococcus aureus [27]): 62.5 µg/mL (≈ 196 µM); MIC (Staphylococcus aureus [28]): 3.9 µg/mL (≈ 12.2 µM); MIC (Staphylococcus aureus [29]): 3.9 µg/mL (≈ 12.2 µM); MIC (Staphylococcus aureus [30]): 2 µg/mL (≈ 6.26 µM); MIC (Staphylococcus aureus [31]): 1 µg/mL (≈ 3.13 µM); MIC (Staphylococcus aureus [32]): 7.8 µg/mL (≈ 24.4 µM); MIC (Enterococcus): 1 µg/mL (≈ 3.13 µM)
CC(C)CCn1c(=O)c2ccccc2[s+]1[O-] (stereo not given)	> 125	> 125	> 125	> 125	> 125	> 125	> 125	> 125	> 125	> 125	> 125	> 125	> 125	> 125	> 125	> 125	> 125	> 125	> 125	> 125	MIC (Staphylococcus aureus [20]): > 125 µg/mL; MIC (Listeria monocytogenes): > 125 µg/mL; MIC (Staphylococcus aureus [21]): > 125 µg/mL; MIC (Enterococcus faecalis [22]): > 125 µg/mL; MIC (Staphylococcus aureus [23]): > 125 µg/mL; MIC (Staphylococcus aureus [24]): > 125 µg/mL; MIC (Staphylococcus aureus [25]): > 125 µg/mL; MIC (Staphylococcus aureus [26]): > 125 µg/mL; MIC (Staphylococcus aureus [27]): > 125 µg/mL; MIC (Staphylococcus aureus [28]): > 125 µg/mL; MIC (Staphylococcus aureus [29]): > 125 µg/mL; MIC (Staphylococcus aureus [30]): > 125 µg/mL; MIC (Staphylococcus aureus [31]): > 125 µg/mL; MIC (Staphylococcus aureus [32]): > 125 µg/mL; MIC (Enterococcus): > 125 µg/mL
